From publication PMC12123727 (BMC Cancer, 2025)

Assay: Phase 1 safety evaluation
Type: in vivo, human
Settings: for Dose interruption: due to thrombocytopenia; for tolerability: Chinese patients with r/r B cell NHL, 40-80 mg BID
In short: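 3 + 3 escalation of oral test compound, 40, 60 or 80 mg BID 4 h apart, 7 days on and 7 off, after a single dose on D-3. Investigators graded AEs at every visit per CTCAE v5.0. DLT was assessed over cycle 1 and covered grade 4 cytopenias, febrile or bleeding grade ≥3 cytopenias, and grade ≥3 non-hematological toxicity. Safety set: ≥1 dose and ≥1 safety evaluation.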

CN(C)Cc1c(C(=O)NCCOc2ccc(C(=O)NO)cc2)oc2ccccc12 [abexinostat, Abexinostat]
TEAE: Abnormal ST segment on electrocardiogram (40 mg BID (n = 4), Any grade): 0 n (%)
TEAE: Abnormal T-wave on electrocardiogram (40 mg BID (n = 4), Any grade): 0 n (%)
TEAE: Anemia (40 mg BID (n = 4), Any grade): 1 (25.0) n (%)
TEAE: Any TEAEs (40 mg BID (n = 4), Any grade): 4 (100) n (%)
TEAE: Diarrhea (40 mg BID (n = 4), Any grade): 0 n (%)
TEAE: Elevated low-density lipoprotein (40 mg BID (n = 4), Any grade): 1 (25.0) n (%)
TEAE: Elevated α-hydroxybutyrate dehydrogenase (40 mg BID (n = 4), Any grade): 1 (25.0) n (%)
TEAE: Fatigue (40 mg BID (n = 4), Any grade): 1 (25.0) n (%)
TEAE: Hypercholesterolemia (40 mg BID (n = 4), Any grade): 1 (25.0) n (%)
TEAE: Hyperglycemia (40 mg BID (n = 4), Any grade): 1 (25.0) n (%)
TEAE: Hypertriglyceridemia (40 mg BID (n = 4), Any grade): 1 (25.0) n (%)
TEAE: Hyperuricemia (40 mg BID (n = 4), Any grade): 1 (25.0) n (%)
TEAE: Hypoalbuminemia (40 mg BID (n = 4), Any grade): 2 (50.0) n (%)
TEAE: Hypoproteinemia (40 mg BID (n = 4), Any grade): 1 (25.0) n (%)
TEAE: Leukopenia (40 mg BID (n = 4), Any grade): 0 n (%)
TEAE: Lymphopenia (40 mg BID (n = 4), Any grade): 0 n (%)
TEAE: Nausea (40 mg BID (n = 4), Any grade): 0 n (%)
TEAE: Neutropenia (40 mg BID (n = 4), Any grade): 1 (25.0) n (%)
TEAE: Thrombocytopenia (40 mg BID (n = 4), Any grade): 2 (50.0) n (%)
TEAE: Urinary white blood cell positivity (40 mg BID (n = 4), Any grade): 1 (25.0) n (%)
TEAE: Any TEAEs (40 mg BID (n = 4), ≥ Grade 3): 1 (25.0) n (%)
TEAE: Thrombocytopenia (40 mg BID (n = 4), ≥ Grade 3): 1 (25.0) n (%)
Dose interruption (40 mg BID group): one patient
TEAE: Abnormal ST segment on electrocardiogram (60 mg BID (n = 3), Any grade): 1 (33.3) n (%)
TEAE: Abnormal T-wave on electrocardiogram (60 mg BID (n = 3), Any grade): 1 (33.3) n (%)
TEAE: Anemia (60 mg BID (n = 3), Any grade): 1 (33.3) n (%)
TEAE: Any TEAEs (60 mg BID (n = 3), Any grade): 3 (100) n (%)
TEAE: Diarrhea (60 mg BID (n = 3), Any grade): 1 (33.3) n (%)
TEAE: Elevated low-density lipoprotein (60 mg BID (n = 3), Any grade): 2 (66.7) n (%)
TEAE: Elevated α-hydroxybutyrate dehydrogenase (60 mg BID (n = 3), Any grade): 1 (33.3) n (%)
TEAE: Fatigue (60 mg BID (n = 3), Any grade): 1 (33.3) n (%)
TEAE: Hypercholesterolemia (60 mg BID (n = 3), Any grade): 1 (33.3) n (%)
TEAE: Hyperglycemia (60 mg BID (n = 3), Any grade): 0 n (%)
TEAE: Hypertriglyceridemia (60 mg BID (n = 3), Any grade): 2 (66.7) n (%)
TEAE: Hyperuricemia (60 mg BID (n = 3), Any grade): 1 (33.3) n (%)
TEAE: Hypoalbuminemia (60 mg BID (n = 3), Any grade): 2 (66.7) n (%)
TEAE: Hypoproteinemia (60 mg BID (n = 3), Any grade): 2 (66.7) n (%)
TEAE: Leukopenia (60 mg BID (n = 3), Any grade): 1 (33.3) n (%)
TEAE: Lymphopenia (60 mg BID (n = 3), Any grade): 1 (33.3) n (%)
TEAE: Nausea (60 mg BID (n = 3), Any grade): 1 (33.3) n (%)
TEAE: Neutropenia (60 mg BID (n = 3), Any grade): 1 (33.3) n (%)
TEAE: Thrombocytopenia (60 mg BID (n = 3), Any grade): 2 (66.7) n (%)
TEAE: Urinary white blood cell positivity (60 mg BID (n = 3), Any grade): 1 (33.3) n (%)
TEAE: Any TEAEs (60 mg BID (n = 3), ≥ Grade 3): 2 (66.7) n (%)
TEAE: Hypertriglyceridemia (60 mg BID (n = 3), ≥ Grade 3): 1 (33.3) n (%)
TEAE: Thrombocytopenia (60 mg BID (n = 3), ≥ Grade 3): 1 (33.3) n (%)
Dose interruption (60 mg BID group): one patient
Dose reduction due to TEAEs (60 mg BID group, thrombocytopenia): one patient
TEAE: Abnormal ST segment on electrocardiogram (80 mg BID (n = 4), Any grade): 2 (50.0) n (%)
TEAE: Abnormal T-wave on electrocardiogram (80 mg BID (n = 4), Any grade): 3 (75.0) n (%)
TEAE: Anemia (80 mg BID (n = 4), Any grade): 2 (50.0) n (%)
TEAE: Any TEAEs (80 mg BID (n = 4), Any grade): 4 (100) n (%)
TEAE: Diarrhea (80 mg BID (n = 4), Any grade): 3 (75.0) n (%)
TEAE: Elevated low-density lipoprotein (80 mg BID (n = 4), Any grade): 0 n (%)
TEAE: Elevated α-hydroxybutyrate dehydrogenase (80 mg BID (n = 4), Any grade): 1 (25.0) n (%)
TEAE: Fatigue (80 mg BID (n = 4), Any grade): 2 (50.0) n (%)
TEAE: Hypercholesterolemia (80 mg BID (n = 4), Any grade): 1 (25.0) n (%)
TEAE: Hyperglycemia (80 mg BID (n = 4), Any grade): 2 (50.0) n (%)
TEAE: Hypertriglyceridemia (80 mg BID (n = 4), Any grade): 3 (75.0) n (%)
TEAE: Hyperuricemia (80 mg BID (n = 4), Any grade): 1 (25.0) n (%)
TEAE: Hypoalbuminemia (80 mg BID (n = 4), Any grade): 1 (25.0) n (%)
TEAE: Hypoproteinemia (80 mg BID (n = 4), Any grade): 2 (50.0) n (%)
TEAE: Leukopenia (80 mg BID (n = 4), Any grade): 3 (75.0) n (%)
TEAE: Lymphopenia (80 mg BID (n = 4), Any grade): 2 (50.0) n (%)
TEAE: Nausea (80 mg BID (n = 4), Any grade): 2 (50.0) n (%)
TEAE: Neutropenia (80 mg BID (n = 4), Any grade): 3 (75.0) n (%)
TEAE: Thrombocytopenia (80 mg BID (n = 4), Any grade): 1 (25.0) n (%)
TEAE: Urinary white blood cell positivity (80 mg BID (n = 4), Any grade): 1 (25.0) n (%)
TEAE: Any TEAEs (80 mg BID (n = 4), ≥ Grade 3): 2 (50.0) n (%)
TEAE: Hyperglycemia (80 mg BID (n = 4), ≥ Grade 3): 1 (25.0) n (%)
TEAE: Hypertriglyceridemia (80 mg BID (n = 4), ≥ Grade 3): 2 (50.0) n (%)
Dose reduction due to TEAEs (80 mg BID group, QTc interval prolongation): one patient
recommended phase 2 dose (RP2D) (7 days on, 7 days off, oral): 80 mg BID
tolerability: well-tolerated
tolerability (listed as Abexinostat): favorable tolerability
TEAE: Abnormal ST segment on electrocardiogram (Total (n = 11), Any grade): 3 (27.3) n (%)
TEAE: Abnormal T-wave on electrocardiogram (Total (n = 11), Any grade): 4 (36.4) n (%)
TEAE: Anemia (Total (n = 11), Any grade): 4 (36.4) n (%)
TEAE: Any TEAEs (Total (n = 11), Any grade): 11 (100) n (%)
TEAE: Diarrhea (Total (n = 11), Any grade): 4 (36.4) n (%)
TEAE: Elevated low-density lipoprotein (Total (n = 11), Any grade): 3 (27.3) n (%)
TEAE: Elevated α-hydroxybutyrate dehydrogenase (Total (n = 11), Any grade): 3 (27.3) n (%)
TEAE: Fatigue (Total (n = 11), Any grade): 4 (36.4) n (%)
TEAE: Hypercholesterolemia (Total (n = 11), Any grade): 3 (27.3) n (%)
TEAE: Hyperglycemia (Total (n = 11), Any grade): 3 (27.3) n (%)
TEAE: Hypertriglyceridemia (Total (n = 11), Any grade): 6 (54.5) n (%)
TEAE: Hyperuricemia (Total (n = 11), Any grade): 3 (27.3) n (%)
TEAE: Hypoalbuminemia (Total (n = 11), Any grade): 5 (45.5) n (%)
TEAE: Hypoproteinemia (Total (n = 11), Any grade): 5 (45.5) n (%)
TEAE: Leukopenia (Total (n = 11), Any grade): 4 (36.4) n (%)
TEAE: Lymphopenia (Total (n = 11), Any grade): 3 (27.3) n (%)
TEAE: Nausea (Total (n = 11), Any grade): 3 (27.3) n (%)
TEAE: Neutropenia (Total (n = 11), Any grade): 5 (45.5) n (%)
TEAE: Thrombocytopenia (Total (n = 11), Any grade): 5 (45.5) n (%)
TEAE: Urinary white blood cell positivity (Total (n = 11), Any grade): 3 (27.3) n (%)
TEAE: Any TEAEs (Total (n = 11), ≥ Grade 3): 5 (45.5) n (%)
TEAE: Hyperglycemia (Total (n = 11), ≥ Grade 3): 1 (9.1) n (%)
TEAE: Hypertriglyceridemia (Total (n = 11), ≥ Grade 3): 3 (27.3) n (%)
TEAE: Thrombocytopenia (Total (n = 11), ≥ Grade 3): 2 (18.2) n (%)
dose limiting toxicity (DLT) (dose escalation 40, 60, 80 mg BID, assessed after cycle 1): No DLT
≥ grade 3 thrombocytopenia (safety set, all doses, 2/11 (abstract: grade 3)): 18.2%
≥ grade 3 hypertriglyceridemia (safety set, all doses, 3/11 (abstract: grade 3)): 27.3%
any grade TEAE: abnormal T wave on electrocardiogram (safety set, all doses, 4/11): 36.4%
any grade TEAE: anemia (safety set, all doses, 4/11): 36.4%
any grade TEAE: diarrhea (safety set, all doses, 4/11): 36.4%
any grade TEAE: fatigue (safety set, all doses, 4/11): 36.4%
any grade TEAE: leukopenia (safety set, all doses, 4/11): 36.4%
any grade TEAE: hypoalbuminemia (safety set, all doses, 5/11): 45.5%
any grade TEAE: hypoproteinemia (safety set, all doses, 5/11): 45.5%
any grade TEAE: neutropenia (safety set, all doses, 5/11): 45.5%
any grade TEAE: thrombocytopenia (safety set, all doses, 5/11): 45.5%
any grade TEAE: hypertriglyceridemia (safety set, all doses, 6/11): 54.5%
grade of most TEAEs (safety set, n = 11): grade 1 or 2
